Test results as given in ChEMBL document CHEMBL1250450, “Well-defined regions of the Plasmodium falciparum reticulocyte binding protein homologue 4 mediate interaction with red blood cell membrane” (J Med Chem, 2010).
Residues, ends and D or L forms follow the SMILES beside them.

Species: Homo sapiens
Test: Binding affinity to RBC membrane receptor in human RBC assessed as specific binding activity measured as ratio of specifically bound peptide/added peptide by gamma counter
How it was run: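 1 × 10^8 healthy-donor RBCs incubated in triplicate with four rising concentrations of 125I-peptide (0-560 nM), with or without unlabeled peptide, then washed in HBS (pH 7.4) and gamma-counted. Specific binding (total minus nonspecific) plotted against added peptide; the slope is the specific binding activity. The HABP cutoff is ≥2%.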

Activity | Molecule
< 2% | CC[C@H](C)[C@H](NC(=O)[C@@H](NC(=O)[C@H](CCCNC(=N)N)NC(=O)[C@H](CCC(N)=O)NC(=O)[C@H](CO)NC(=O)[C@@H](NC(=O)[C@H](CC(N)=O)NC(=O)[C@@H](NC(=O)[C@@H](NC(=O)[C@@H](N)CCCCN)[C@@H](C)O)[C@@H](C)CC)[C@H](C)O)[C@@H](C)O)C(=O)N[C@@H](CC(=O)O)C(=O)N[C@@H](CC(=O)O)C(=O)N[C@@H](CO)C(=O)N[C@@H](CC(N)=O)C(=O)N[C@@H](CCSC)C(=O)N[C@@H](CC(=O)O)C(=O)N[C@@H](CCCNC(=N)N)C(=O)N[C@@H](CC(N)=O)C(=O)N[C@@H](CC(N)=O)C(=O)N[C@@H](CCCNC(=N)N)C(=O)N[C@@H](Cc1ccc(O)cc1)C(=O)O
< 2% | CC[C@H](C)[C@H](NC(=O)[C@H](CC(N)=O)NC(=O)[C@H](CCCCN)NC(=O)[C@H](CCC(=O)O)NC(=O)[C@H](CC(N)=O)NC(=O)[C@@H](NC(=O)[C@H](Cc1cnc[nH]1)NC(=O)[C@H](CCC(=O)O)NC(=O)[C@H](CC(N)=O)NC(=O)[C@H](CC(N)=O)NC(=O)[C@@H](NC(=O)[C@H](CC(N)=O)NC(=O)[C@H](CC(N)=O)NC(=O)[C@H](CCC(=O)O)NC(=O)[C@H](CC(N)=O)NC(=O)[C@@H](NC(=O)[C@H](Cc1cnc[nH]1)NC(=O)[C@H](CCC(=O)O)NC(=O)[C@H](CC(N)=O)NC(=O)[C@@H](N)CC(N)=O)[C@H](C)O)[C@@H](C)CC)[C@H](C)O)C(=O)N[C@@H](Cc1ccc(O)cc1)C(=O)O
< 2% | CC[C@H](C)[C@H](NC(=O)[C@H](CCC(N)=O)NC(=O)[C@H](CCC(N)=O)NC(=O)[C@H](CO)NC(=O)[C@H](Cc1ccc(O)cc1)NC(=O)[C@H](CC(N)=O)NC(=O)[C@@H](NC(=O)[C@H](CC(N)=O)NC(=O)[C@H](Cc1cnc[nH]1)NC(=O)[C@@H](NC(=O)[C@H](Cc1ccccc1)NC(=O)[C@@H](NC(=O)[C@H](CC(=O)O)NC(=O)[C@@H](N)CO)C(C)C)[C@H](C)O)[C@@H](C)CC)C(=O)N[C@@H](CC(C)C)C(=O)N[C@@H](CC(N)=O)C(=O)N[C@@H](Cc1ccc(O)cc1)C(=O)N[C@@H](CO)C(=O)N[C@@H](CCC(N)=O)C(=O)N[C@@H](C)C(=O)O
< 2% | CC[C@H](C)[C@H](NC(=O)[C@H](Cc1ccc(O)cc1)NC(=O)[C@H](CCC(=O)O)NC(=O)[C@H](Cc1ccc(O)cc1)NC(=O)[C@H](CCC(=O)O)NC(=O)[C@H](CCCCN)NC(=O)[C@H](C)NC(=O)[C@H](C)NC(=O)[C@H](CC(N)=O)NC(=O)[C@@H](NC(=O)[C@H](C)NC(=O)[C@H](CC(N)=O)NC(=O)[C@H](CC(N)=O)NC(=O)[C@H](CO)NC(=O)[C@H](CC(N)=O)NC(=O)[C@H](NC(=O)[C@@H](N)Cc1ccccc1)[C@@H](C)CC)C(C)C)C(=O)N[C@H](C(=O)N[C@@H](CCCCN)C(=O)N[C@@H](Cc1ccc(O)cc1)C(=O)O)[C@@H](C)CC
< 2% | CC[C@H](C)[C@H](NC(=O)[C@H](Cc1ccccc1)NC(=O)[C@H](Cc1ccccc1)NC(=O)[C@H](Cc1ccccc1)NC(=O)[C@H](C)NC(=O)[C@@H](NC(=O)[C@H](CO)NC(=O)[C@H](CO)NC(=O)[C@@H](N)CS)[C@H](C)O)C(=O)N[C@@H](CCCCN)C(=O)N[C@@H](CC(N)=O)C(=O)N[C@@H](CO)C(=O)N[C@@H](CC(N)=O)C(=O)N[C@@H](CCC(=O)O)C(=O)N1CCC[C@H]1C(=O)N[C@@H](Cc1cnc[nH]1)C(=O)N[C@@H](Cc1cnc[nH]1)C(=O)N[C@H](C(=O)N[C@@H](Cc1ccccc1)C(=O)N[C@@H](CC(N)=O)C(=O)N[C@@H](Cc1ccc(O)cc1)C(=O)O)[C@@H](C)CC
< 2% | CC[C@H](C)[C@H](NC(=O)[C@H](Cc1ccc(O)cc1)NC(=O)[C@H](CCC(=O)O)NC(=O)[C@H](CC(N)=O)NC(=O)[C@@H](NC(=O)[C@H](CCCCN)NC(=O)[C@@H](N)CCCCN)C(C)C)C(=O)N[C@@H](CC(N)=O)C(=O)N[C@@H](CC(N)=O)C(=O)N[C@@H](CO)C(=O)N[C@@H](CC(=O)O)C(=O)N[C@@H](CS)C(=O)N[C@@H](Cc1cnc[nH]1)C(=O)N[C@@H](CC(C)C)C(=O)N[C@H](C(=O)N[C@@H](CS)C(=O)N[C@@H](CO)C(=O)N[C@@H](CCCCN)C(=O)N[C@@H](Cc1ccc(O)cc1)C(=O)N[C@@H](CCCCN)C(=O)O)[C@@H](C)O (H-KKVNEYINNSDCHLTCSKYK-OH)
< 2% | H-CIKQTYNNNKSIESLKLKIN-OH
< 2% | H-DDNFIEYNILNADPDLRSHF-OH
< 2% | H-DIENIIKQNEHTESYKNLDT-OH
< 2% | H-DYSLLKLSYNKNQDIYKNIQ-OH
< 2% | H-EDEDENENEVENENEDFNDIY-OH
< 2% | H-EKGKRGTSRNNNIHTNENNIY-OH
< 2% | H-EKIGLRQMENRLKGKYEEIK-OH
< 2% | H-ELIPITQQIQTKMYTTNNIE-OH
< 2% | H-FDQINQKYDDLTKNINQMND-OH
< 2% | H-FMQNETFKKNIDDKIKEMNNY-OH
< 2% | H-HIKQILINYIQECKPIQNIS-OH
< 2% | H-HKINNYSHNIEDLINQLQHK-OH
< 2% | H-IFQKEFSEADNAHSEEKEEY-OH
< 2% | H-IIKNITSIYYKINILNILII-OH
< 2% | H-INNLMIISFDKNKSSDLMLQY-OH
< 2% | H-IQERNQNNQIVKELKYNKQI-OH
< 2% | H-IQHYQTKFNINTNTKQLQQL-OH
< 2% | H-IQNHKNKQETKLNTTTIQELY-OH
< 2% | H-IRKIYDIETIYQNDLHNIEE-OH

Activity | Molecule
< 2% | H-ITLLVSRKQLIYIEYIYFIN-OH
< 2% | H-KANLQDRDIKYIVQNNDANN-OH
< 2% | H-KEIKKVLPQLYIPKNEQEYI-OH
< 2% | H-KIHTLEELKILTQEINDKNVY-OH
< 2% | H-KYNLPQERIIKNYNHNGINN-OH
< 2% | H-LNIKDKDEKKRKNDNLINNY-OH
< 2% | H-LPVYFDEVEDEVEDEVEDED-OH
< 2% | H-LQLLKDIKEIQTKQIDTKINY-OH
> 2% | H-MLETTKEQILLLWNNKKISQY-OH
< 2% | H-NGQKLKTDIILNSFVQINSSY-OH
< 2% | H-NHVELYIKNFQKNKIQIHKN-OH
< 2% | H-NISQNYNNHSLSFVHSINNH-OH
< 2% | H-NLTNSTQEYINQIKAIPTNL-OH
< 2% | H-NNEHANEKNIYNEHTNENNI-OH
< 2% | H-NNLKDNIQININNIKSIIRNY-OH
< 2% | H-NYEHPNNYQQKNDEKISLQH-OH
< 2% | H-PPNSPFRSYYDKNLNKDINE-OH
< 2% | H-QEFNKKIQHFKEETQIMIWKY-OH
< 2% | H-QENITTFENQYKDLIIKMNH-OH
< 2% | H-QFYINEKNYNNNHDDHNDDH-OH
< 2% | H-TCHSIQTLLNNLISSKIIFKY-OH
< 2% | H-TFNMYYNDIQQIKIKINQNE-OH
< 2% | H-YNNNHDKQNEHKYNQGKSSG-OH
< 2% | H-YNTSSQQKNNLHTNNNSNSR-OH
< 2% | H-YTTFKYLQTLNKSLYDSIYK-OH

Molecule | Activity
H-KINNNLKDITHIVINDNNTLY-OH | < 2%
